Results: ChEMBL document CHEMBL1821649, “Synthesis, characterization of some benzazoles bearing pyridine moiety: search for novel anticancer agents” (2011)

Tested on: UO-31
Experiment: Antitumor activity against human UO31 cells at 10^-5 M after 48 hrs by SRB assay
Type: functional
Conditions: UO-31, 48 h, read-out: GI
Summary of the method: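 Single-dose screen following the National Cancer Institute Drug Evaluation Branch protocol, run on the NCI panel of 60 human tumour cell lines covering nine cancer types. Percent growth of treated cells was recorded and reported as percentage growth inhibition (GI%). Compounds meeting preset inhibition thresholds advanced to a five-dose, 10-fold dilution series.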

SMILES: Cc1cc2nc(-c3c(N)ncc(C#N)c3-c3ccc(O)cc3)[nH]c2cc1C
- inhibition of growth at 10 µM: 33.4%
